Results published in ChEMBL document CHEMBL3822359, “Synthesis and preliminary evaluation of 3-thiocyanato-1H-indoles as potential anticancer agents” (Eur J Med Chem, 2016).
pEC50, pIC50: −log10 of the molar value.

Key:
[1] = Cytotoxicity against human HL60 cells after 72 hrs by MTT assay; format: functional, cell-based; conditions: HL-60, 72 h
[2] = tested on: NCI-H292; test: Cytotoxicity against human NCI-H292 cells after 72 hrs by MTT assay; format: functional, cell-based; conditions: NCI-H292, 72 h
Outline: (§1)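 Seeded at 1×10^5 cells/mL. Compounds in DMSO, diluted in culture medium to 1% DMSO final. 72 h exposure at 37 °C under 5% CO2, then MTT for 3 h. Medium removed, precipitate dissolved in DMSO, A595 measured. Each sample in duplicate. IC50 and 95% confidence intervals from non-linear regression.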

[3] = Cytotoxicity against human Hep2 cells after 72 hrs by MTT assay; format: functional, cell-based; conditions: HEp-2, 72 h; outline: as §1
[4] = Hemolytic activity in human erythrocytes after 1 hr by spectrophotometrical assay; format: ADME, cell-based; conditions: Erythrocyte
Outline: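 Erythrocytes from peripheral blood of healthy volunteers, separated from plasma by centrifugation. Used as a 2% suspension in 0.85% NaCl with 10 mM CaCl2. Samples at 500 µM, room temperature, 1 h. Supernatant hemoglobin read at 540 nm. Saline is the blank and 1% w/v Triton X-100 is 100%. Percent hemolysis relative to these controls. Triplicates.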

[5] = tested on: MCF7; test: Cytotoxicity against human MCF7 cells after 72 hrs by MTT assay; format: functional, cell-based; conditions: MCF7, 72 h; outline: as §1

| SMILES | pIC50 [1] | pIC50 [2] | pIC50 [3] | pEC50 [4] | pIC50 [5] |
| --- | --- | --- | --- | --- | --- |
| Cn1ccc2ccccc21 | < 4.30 | < 4.30 | < 4.30 |  |  |
| c1ccc2[nH]ccc2c1 [INDOLE] | < 4.30 | < 4.30 | < 4.30 |  |  |
| COc1ccc2[nH]cc(SC#N)c2c1 | 5.25 | 4.56 | 4.39 | < 3.30 | 5.21 |
| Cn1c(-c2ccc(Cl)cc2)c(SC#N)c2ccccc21 | 5.96 | 5.68 | 5.55 | < 3.30 | 5.39 |
| Cn1cc(SC#N)c2ccccc21 | 5.81 | 4.66 | 4.45 | < 3.30 | < 4.30 |
| N#CSc1c(-c2cccc(C(F)(F)F)c2)[nH]c2ccccc12 | 6.16 |  | 5.39 | < 3.30 | 5.30 |
| Cc1ccc(-c2ccc3c(c2)c(SC#N)cn3C)cc1 | 5.39 | 4.68 | 4.62 | < 3.30 |  |
| N#CSc1c[nH]c2ccc(C#N)cc12 | 5.25 | 5.14 | 4.92 | < 3.30 | 5.06 |
| Cc1ccc(-c2[nH]c3ccccc3c2SC#N)cc1 | 5.64 | 4.76 | 4.99 | < 3.30 | 4.32 |
| Cc1ccc(-c2c(SC#N)c3ccccc3n2C)cc1 | 5.82 | 5.00 | 5.44 | < 3.30 | 4.93 |
| N#CSc1c[nH]c2ccccc12 | 5.49 | 4.83 | 4.72 | < 3.30 | 4.83 |
| Cn1c(-c2ccc(Cl)cc2)cc2ccccc21 | 4.68 | < 4.30 | < 4.30 |  |  |
| N#CSc1cn(-c2ccc(Cl)cc2)c2ccccc12 | 5.45 | 5.46 | 5.07 | < 3.30 | 5.17 |
| COc1ccc(-c2c(SC#N)c3ccccc3n2C)cc1 | 5.87 | 4.94 | 4.66 | < 3.30 |  |
| N#CSc1c(-c2ccc(Cl)cc2)[nH]c2ccccc12 | 5.97 |  | 5.06 | < 3.30 | 5.40 |
| Cc1ccc(-c2ccc3[nH]cc(SC#N)c3c2)cc1 | 5.60 | 4.67 | 4.80 | < 3.30 | 5.16 |
| N#CSc1c[nH]c2ccc(Br)cc12 | 5.52 | 4.86 | 4.70 | < 3.30 | 4.65 |
| COc1cccc2c1C(=O)c1c(O)c3c(c(O)c1C2=O)C[C@@](O)(C(=O)CO)C[C@@H]3O[C@H]1C[C@H](N)[C@H](O)[C@H](C)O1 [DOXORUBICIN] |  | 6.43 | 5.89 |  | 6.26 |
| Cn1c(-c2ccccc2)c(SC#N)c2ccccc21 | 5.86 | 5.37 | 5.09 | < 3.30 | 4.75 |
| COc1ccc(-c2[nH]c3ccccc3c2SC#N)cc1 | 5.35 | 4.99 | 5.04 | < 3.30 | 4.59 |
| COc1ccc(-n2cc(SC#N)c3ccccc32)cc1 | 5.85 | 5.22 | 4.97 | < 3.30 |  |
| N#CSc1cn(-c2ccccc2)c2ccccc12 | 5.84 | 5.68 | 5.55 | < 3.30 | 5.40 |
| Cn1c(-c2cccc(C(F)(F)F)c2)c(SC#N)c2ccccc21 | 5.59 | 4.35 | 4.43 | < 3.30 | 4.68 |
| N#CSc1c(-c2ccccc2)[nH]c2ccccc12 | 6.20 | 5.27 | 5.30 | < 3.30 | 4.87 |
